Like-named read-outs stand apart in the source and are kept apart here. Marks after values point to notes of the source that are not given here.
Experiments:
[1] = Single oral dose pharmacokinetics of dotinurad in plasma, phase 1 study; format: in vivo, human (healthy Chinese adults); conditions: for Vd/F / half-life / AUC(0-inf) / Cmax / Tmax: human, plasma
Method in brief: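 Healthy nonsmoking Chinese adults (18–45 y, weight ≥ 50 kg) took a single oral tablet dose (1 mg n=8, 4 mg n=10, 10 mg n=8) on Day 1 after a 10-h fast. Plasma was sampled 0–48 h, separated at 2000 g for 10 min at 4 °C, and stored at −80 °C. Samples had solid-phase pretreatment, then LC-MS/MS (LOQ 1 ng/mL). Noncompartmental parameters are mean ± SD, tmax median (min–max).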

[2] = Multiple once-daily oral dose pharmacokinetics of dotinurad in plasma; format: in vivo, human (healthy Chinese adults)
Method in brief: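 In the 4-mg cohort (n=10, screening serum urate ≥ 5.5 mg/dL), a single Day 1 dose was followed by a 3-day washout. The test compound was then given orally once daily on Days 4–10, each morning after a 10-h fast. Plasma sampled 0–72 h after the Day 10 dose was assayed by LC-MS/MS (LOQ 1 ng/mL). Parameters are noncompartmental, with accumulation relative to Day 1. Mean ± SD; tss,max median (min–max).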

[3] = Safety and tolerability: treatment-emergent adverse events; format: in vivo, human (healthy Chinese adults)
Method in brief: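 Oral tablets were given fasted to three cohorts: 1 mg single (n=8), 4 mg single then 7-day once-daily (n=10), and 10 mg single (n=8). Safety covered TEAEs, hematology, blood chemistry, urinalysis, vital signs, weight, 12-lead ECG and physical examination. AEs were coded with MedDRA v25.0. The safety set was subjects with ≥ 1 dose and ≥ 1 postdose assessment, reported as n (%).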

serum urate = conditions: Chinese patients with gout, cited from earlier work
[4] = 4 mg once daily for 7 days, Day 10, N = 10, mean ± SD
[5] = 4 mg once daily for 7 days, Day 10 vs Day 1, N = 10, mean ± SD
[6] = Cohort A, 1 mg single dose, N = 8
[7] = Cohort A, 1 mg single dose, N = 8, determined as drug-related TEAE
[8] = Cohort B, 4 mg single and multiple doses, N = 10
[9] = Cohort C, 10 mg single dose, N = 8

Which “time at which mean plasma concentration reached maximum” value ([1]; across single oral doses of 1, 4 and 10 mg) does the source give for `O=C(c1cc(Cl)c(O)c(Cl)c1)N1CS(=O)(=O)c2ccccc21` [Dotinurad] here?
The value was 3.00 to 3.50 h.

And the CL/F ([1]; across the single-dose range of 1–10 mg)?
Its CL/F is 0.757 to 0.834 L/h.

What about the Vd/F ([1]; oral) of the same compound?
The Vd/F was 11.1 to 11.7 L.

What about the half-life ([1]; oral) of the same compound?
The half-life was about 10 h.

And the AUC(0-inf) ([1]; po, 1 mg)?
Its AUC(0-inf) is 1360 ± 288 ng·h/mL.

And the Cmax ([1]; po, 1 mg)?
The Cmax was 104 ± 18.5 ng/mL.

What about the Tmax ([1]; po, 1 mg) of the same compound?
Its Tmax is 3.5 h.

What about the Vd/F ([1]; po, 1 mg) of the same compound?
Its Vd/F is 11.1 ± 2.06 L.

What about the half-life ([1]; po, 1 mg) of the same compound?
Its half-life is 10.1 ± 1.26 h.

What about the AUC(0-inf) ([1]; po, 4 mg) of the same compound?
The AUC(0-inf) was 4890 ± 683 ng·h/mL.

What about the Cmax ([1]; po, 4 mg) of the same compound?
Its Cmax is 365 ± 35.2 ng/mL.

What about the Tmax ([1]; po, 4 mg) of the same compound?
The Tmax was 3 h.

And the Vd/F ([1]; po, 4 mg)?
The Vd/F was 11.7 ± 1.12 L.

What about the AUC(0-inf) ([1]; po, 10 mg) of the same compound?
The AUC(0-inf) was 13600 ± 2480 ng·h/mL.

What about the Cmax ([1]; po, 10 mg) of the same compound?
The Cmax was 964 ± 101 ng/mL.

And the Tmax ([1]; po, 10 mg)?
The Tmax was 3 h.

And the Vd/F ([1]; po, 10 mg)?
Its Vd/F is 11.6 ± 1.1 L.

What about the half-life ([1]; po, 10 mg) of the same compound?
Its half-life is 10.9 ± 1.53 h.

What about the CL/F ([1]; single oral dose 1 mg, fasted, Cohort A, N = 8, mean ± SD) of the same compound?
Its CL/F is 0.764 ± 0.147 L/h.

What about the CL/F ([1]; single oral dose 4 mg, fasted, Cohort B Day 1, N = 10, mean ± SD) of the same compound?
Its CL/F is 0.834 ± 0.130 L/h.

What about the CL/F ([1]; single oral dose 10 mg, fasted, Cohort C, N = 8, mean ± SD) of the same compound?
Its CL/F is 0.757 ± 0.134 L/h.

And the “mean plasma concentration relative to the corresponding maximum concentration” value ([1]; within 48 h after single oral doses of 1 to 10 mg)?
Its value is “below 10%”.

What about the CLss/F [2, 4] of the same compound?
Its CLss/F is 0.923 ± 0.183 L/h.

And the “Css,av” value [2, 4]?
The value was 186 ± 31.8 ng/mL.

And the “Css,max” value [2, 4]?
The value was 397 ± 69.4 ng/mL.

And the “Css,min” value [2, 4]?
The value was 65.4 ± 22.1 ng/mL.

What about the “tss,max” value ([2]; 4 mg once daily for 7 days, Day 10, N = 10, median (min–max)) of the same compound?
Its value is 3.00 (2.00–6.00) h.

What about the “Rac(AUC0–24h) accumulation ratio” value [2, 5] of the same compound?
The value was 1.13 ± 0.121.

What about the “Rac(Cmax) accumulation ratio” value [2, 5] of the same compound?
Its value is 1.09 ± 0.185.

What about the AUC ([2]; human, plasma, oral, 4 mg) of the same compound?
The AUC was 4470 ± 762 ng·h/mL.

And the Vd/F ([2]; human, plasma, oral, 4 mg)?
Its Vd/F is 13.2 ± 1.64 L.

What about the half-life ([2]; human, plasma, oral, 4 mg) of the same compound?
The half-life was 10.1 ± 1.72 h.

What about the “mean plasma concentration relative to the corresponding maximum concentration” value ([2]; within 72 h after Day 10 dose, 4 mg once daily for 7 days) of the same compound?
Its value is “below 1%”.

And the “dose dependence of TEAEs” value ([3]; 1, 4 and 10 mg cohorts)?
Its value is “No dose-dependent TEAEs were observed”.

And the “Number of subjects with at least one TEAE, any severity” value (“Number of subjects … any severity” for short) [3, 6]?
The value was 2 (25.0) n (%).

And the “Number of subjects with at least one TEAE, mild” value (shortened to “Number of subjects … mild”) [3, 6]?
Its value is 2 (25.0) n (%).

And the “Number of subjects with at least one TEAE, moderate” value (“Number of subjects … moderate” below) [3, 6]?
The value was 0 n (%).

What about the “Number of subjects with at least one TEAE, severe” value (from here on “Number of subjects … severe”) [3, 6] of the same compound?
Its value is 0 n (%).

And the “TEAE: Blood bilirubin increased (mild)” value [3, 6]?
The value was 0 n (%).

And the “TEAE: Body temperature increased (mild)” value [3, 6]?
Its value is 0 n (%).

What about the “TEAE: Alanine aminotransferase increased (mild)” value [3, 7] of the same compound?
Its value is 1 (12.5)^a n (%).

And the “TEAE: Blood triglycerides increased (mild)” value [3, 7]?
The value was 1 (12.5)^a n (%).

What about the “Number of subjects … any severity” value [3, 8] of the same compound?
Its value is 2 (20.0) n (%).

And the “Number of subjects … mild” value [3, 8]?
The value was 2 (20.0) n (%).

And the “Number of subjects … moderate” value [3, 8]?
Its value is 0 n (%).

And the “Number of subjects … severe” value [3, 8]?
The value was 0 n (%).

What about the “TEAE: Alanine aminotransferase increased (mild)” value [3, 8] of the same compound?
Its value is 0 n (%).

And the “TEAE: Blood bilirubin increased (mild)” value [3, 8]?
The value was 1 (10.0) n (%).

What about the “TEAE: Blood triglycerides increased (mild)” value [3, 8] of the same compound?
The value was 0 n (%).

And the “TEAE: Body temperature increased (mild)” value [3, 8]?
Its value is 1 (10.0) n (%).

What about the “Number of subjects … any severity” value [3, 9] of the same compound?
Its value is 0 n (%).

And the “Number of subjects … mild” value [3, 9]?
The value was 0 n (%).

What about the “Number of subjects … moderate” value [3, 9] of the same compound?
Its value is 0 n (%).

What about the “Number of subjects … severe” value [3, 9] of the same compound?
The value was 0 n (%).

What about the “TEAE: Alanine aminotransferase increased (mild)” value [3, 9] of the same compound?
Its value is 0 n (%).

And the “TEAE: Blood bilirubin increased (mild)” value [3, 9]?
Its value is 0 n (%).

What about the “TEAE: Blood triglycerides increased (mild)” value [3, 9] of the same compound?
Its value is 0 n (%).

And the “TEAE: Body temperature increased (mild)” value [3, 9]?
The value was 0 n (%).

What about the “Number of subjects … any severity” value ([3]; Total, all cohorts, N = 26) of the same compound?
Its value is 4 (15.4) n (%).

What about the “Number of subjects … mild” value ([3]; Total, all cohorts, N = 26) of the same compound?
Its value is 4 (15.4) n (%).

What about the “Number of subjects … moderate” value ([3]; Total, all cohorts, N = 26) of the same compound?
Its value is 0 n (%).

What about the “Number of subjects … severe” value ([3]; Total, all cohorts, N = 26) of the same compound?
Its value is 0 n (%).

And the “TEAE: Alanine aminotransferase increased (mild)” value ([3]; Total, all cohorts, N = 26)?
The value was 1 (3.8) n (%).

And the “TEAE: Blood bilirubin increased (mild)” value ([3]; Total, all cohorts, N = 26)?
Its value is 1 (3.8) n (%).

What about the “TEAE: Blood triglycerides increased (mild)” value ([3]; Total, all cohorts, N = 26) of the same compound?
Its value is 1 (3.8) n (%).

And the “TEAE: Body temperature increased (mild)” value ([3]; Total, all cohorts, N = 26)?
Its value is 1 (3.8) n (%).

And the “severity and outcome of TEAEs” value ([3]; all cohorts)?
The value was “All the TEAEs were mild and resolved without any treatment”.

And the “fatal TEAE, serious TEAE, or TEAE leading to discontinuation of study drug” value ([3]; all cohorts, 1–10 mg)?
The value was “No fatal TEAE, serious TEAE, or TEAE leading to discontinuation of study drug was reported”.

What about the “subjects who experienced at least 1 TEAE” value ([3]; all cohorts, 4 of 26 subjects) of the same compound?
Its value is 15.4%.

And the “subjects who experienced at least 1 TEAE” value ([3]; single and multiple doses of 4 mg (Cohort B), 2/10 subjects)?
Its value is 20.0%.

And the “subjects who experienced at least 1 TEAE” value ([3]; single dose 1 mg (Cohort A), 2/8 subjects)?
Its value is 25.0%.

And the “reduction of serum urate” value (serum urate; 2 mg, Week 12)?
Its value is 37.9%.

What about the “reduction of serum urate” value (serum urate; 4 mg, Week 24) of the same compound?
The value was 45.9%.

From publication PMC12669303 (Clinical Drug Investigation, 2025)
